Published values from different studies.
Compare with care: the assays were run in different laboratories.
Target: Serine/threonine-protein kinase NIM1 (NIM1K, Homo sapiens, UniProt Q8IY84)

SMILES	assay	setting	measurement	value
Cc1c(C(=O)O)cc(-c2ccc(C3CCNCC3)cc2)c2ccc(-c3ccc(C(F)(F)F)cc3)cc12	binding, competition with immobilised ligand	1 µM	remaining binding	92%
CC/C(=N\NC(=O)NCc1cccc(O)c1)c1ccc(O)c(C)c1O	enzyme activity, inhibitor	0.1 µM	inhibition	-2.9%
CN1CC(Oc2cnc(C#N)cc2-c2ccn3nc(NC(=O)C4CC4)cc3c2)C1	enzyme activity, inhibitor	1 µM	inhibition	8%
Cc1cnc(NC2CCOCC2)nc1-n1cnc(C(=O)NC(CN)c2cc(F)cc(Cl)c2)c1 (centres unmarked)	enzyme activity, inhibitor, radiometric	1 µM	remaining activity	40%
Nc1ncnc2occ(-c3ccc(NC(=O)Nc4cc(C(F)(F)F)ccc4F)cc3)c12	cell-free assay, inhibitor	20 µM	remaining signal	67%
Cc1cc(NC(=O)c2cccc3cc(-c4cccc5[nH]nc(N)c45)ccc23)ccc1F	enzyme activity, inhibitor	0.1 µM	activity vs control	115%
Cc1ccc(NC(=O)c2ccc(C)c(C(F)(F)F)c2)cc1C#Cc1nn(C2CCC(O)CC2)c2ncnc(N)c12 (centres unmarked)	cell-free assay	10 µM	remaining signal	131%
O=C(Nc1cnn(-c2csc(C(=O)NC3COC3)c2)c1)Nc1ccccc1Cl	enzyme activity, inhibitor	5 µM	remaining activity	101%
COc1cc(Cl)c(C(=O)N[C@@H](CN[C@H]2CC[C@@H](N)CC2)Cc2ccc(C#N)cc2)cc1-c1ccc(CN[C@H](C)c2ccc(C)cc2)o1	enzyme activity, inhibitor	1 µM	remaining activity	98%
COc1cc(-c2cn(C3CCc4ccccc4N(CC(F)(F)F)C3=O)nn2)ccc1-n1ccc(C)n1 (centres unmarked)	cell-free assay, competition with immobilised ligand	1 µM	remaining binding	80%
O=C(Nc1cnn(-c2csc(C(=O)NC3COC3)c2)c1)Nc1c(F)cccc1Cl	enzyme activity, inhibitor	5 µM	remaining activity	70.7%
